According to article PMC6976987 (Molecular Genetics and Metabolism Reports, 2020):
Read-outs that look alike come from different tables or passages of the source.

What was measured:
[1] = Eliglustat alone, pharmacokinetics across all three studies; assay type: in vivo, human
How it was run: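 Test compound given orally to healthy adults as a single dose, then BID. Terminal half-life comes from single-dose plasma profiles by non-compartmental analysis. Plasma was protein-precipitated with acetonitrile containing a 13C internal standard, solid-phase extracted and measured by LC-MS/MS. Steady state was judged by graphical examination of pre-dose (trough) concentrations during repeated dosing.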

[2] = assay type: in vivo, human; details: for AUC: AUC0-τ; for AUC / AUC(0-inf) / Cmax: mean (SD); for AUC(0-inf): AUC0-∞; for Tmax: median (minimum, maximum)
How it was run: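 Open-label, fixed-sequence study in healthy CYP2D6 non-poor metabolizers. Oral test compound 84 mg, fasted: single dose Day 1, BID Days 2–8, then BID with a strong CYP3A/P-gp inhibitor 400 mg QD Days 9–15. Plasma sampled to 36 h Day 1, 12 h Day 8, 72 h Day 15, plus pre-dose samples. LC-MS/MS, LLOQ 0.2 ng/mL. Non-compartmental PK; ratios from log-transformed mixed-effects model with 90% CI.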

[3] = tested on: glucosylceramide synthase; details: read-out: in vitro IC50; inhibitor of glucosylceramide synthase; cited from earlier work
[4] = Rifampin drug interaction study: eliglustat pharmacokinetics in healthy adults; assay type: in vivo, human; details: for increase in eliglustat AUC: single infusion of rifampin 600 mg with single oral dose of eliglustat 127 mg; for Ratio (%) of geometric least squares mean, AUC0-t / AUC: 0 to 12 h; for Tmax: median (minimum, maximum); for AUC: AUC0-τ
[5] = CYP2D6 EMs only, eliglustat 84 mg BID with ketoconazole 400 mg QD
[6] = CYP2D6 non-PMs, eliglustat 84 mg BID with ketoconazole 400 mg QD
[7] = human, plasma, oral, 84 mg, eliglustat 84 mg BID, Days 2 to 8, all (N = 33)
[8] = human, plasma, oral, 84 mg, eliglustat 84 mg single dose, Day 1, all (N = 36)
[9] = human, plasma, oral, eliglustat 84 mg BID + ketoconazole 400 mg QD, Days 9 to 15, all (N = 33)
[10] = CYP2D6 PMs, eliglustat 84 mg BID with oral rifampin 600 mg QD
[11] = CYP2D6 PMs, multiple dose Day 6, test 600 mg rifampin oral QD + 84 mg eliglustat oral BID (N = 6) vs reference 84 mg eliglustat oral BID alone (N = 6)
[12] = CYP2D6 non-PMs, eliglustat 127 mg BID with oral rifampin 600 mg QD
[13] = CYP2D6 non-PMs, multiple dose Day 6, test 600 mg rifampin oral QD + 127 mg eliglustat oral BID (N = 18) vs reference 127 mg eliglustat oral BID alone (N = 19)
[14] = human, plasma, oral, 84 mg, CYP2D6 PMs, eliglustat 84 mg BID, monotherapy period Days 2 to 6, mean (SD)
[15] = human, plasma, oral, 127 mg, CYP2D6 non-PMs (N = 19), eliglustat 127 mg BID, monotherapy period Days 2 to 6, mean (SD)
[16] = human, plasma, oral, 127 mg, IMs/EMs only (N = 14), eliglustat 127 mg BID, monotherapy period Days 2 to 6, mean (SD)
[17] = human, plasma, po, CYP2D6 PMs, eliglustat 84 mg BID + rifampin 600 mg oral QD, concomitant period Days 2 to 6, mean (SD)
[18] = human, plasma, po, CYP2D6 non-PMs (N = 18), eliglustat 127 mg BID + rifampin 600 mg oral QD, concomitant period Days 2 to 6, mean (SD)
[19] = human, plasma, po, IMs/EMs only (N = 13), eliglustat 127 mg BID + rifampin 600 mg oral QD, concomitant period Days 2 to 6, mean (SD)

With CCCCCCCC(=O)N[C@H](CN1CCCC1)[C@H](O)c1ccc2c(c1)OCCO2 [eliglustat] the half-life ([1]; human, plasma, oral) was 4.2 to 5.11 h, the time to steady-state ([1]; repeated doses of eliglustat, graphical examination of Ctrough values) was “approximately 4 days” and the “increase in eliglustat AUC0-τ compared to eliglustat alone” value [2, 5] was 4.4 fold. The “increase in eliglustat Cmax compared to eliglustat alone” value [2, 5] was 4.0 fold, the “increase in eliglustat AUC0-τ (exposure) compared to eliglustat alone” value [2, 6] was 4.3 fold and the “increase in eliglustat Cmax compared to eliglustat alone” value [2, 6] was 3.8 fold. For the same compound, the “Ratio (%) of geometric least squares mean, Cmax” value (from here on “Ratio (%) … Cmax”) ([2]; all subjects, multiple dose, test 400 mg ketoconazole oral QD + 84 mg eliglustat oral BID (N = 33) vs reference 84 mg eliglustat oral BID alone (N = 33)) was 3.84%, the “Ratio (%) of geometric least squares mean, AUC0-t” value (shortened to “Ratio (%) … AUC0-t”) ([2]; all subjects, multiple dose, test 400 mg ketoconazole oral QD + 84 mg eliglustat oral BID (N = 33) vs reference 84 mg eliglustat oral BID alone (N = 33), 0 to 12 h) was 4.27% and the “increase in eliglustat exposure” value ([2]; co-administered with ketoconazole (discussion, rounded)) was 4 fold. It also gave a half-life ([2]; human, plasma, oral, 84 mg) of 5.1 h, an AUC ([2]; human, plasma, oral, 84 mg, eliglustat 84 mg BID, Days 2 to 8, CYP2D6 EMs only (N = 31), 0 to 12 h) of 119 ng·h/mL and an AUC ([2]; human, plasma, oral, 84 mg, eliglustat 84 mg BID, Days 2 to 8, all (N = 33), 0 to 12 h) of 113 ng·h/mL. For the same compound, the AUC(0-inf) ([2]; human, plasma, oral, 84 mg, eliglustat 84 mg single dose, Day 1, CYP2D6 EMs only (N = 32)) was 77.2 ng·h/mL, the AUC(0-inf) ([2]; human, plasma, oral, 84 mg, eliglustat 84 mg single dose, Day 1, all (N = 34)) was 73.2 ng·h/mL and the Cmax ([2]; human, plasma, oral, 84 mg, eliglustat 84 mg BID, Days 2 to 8, CYP2D6 EMs only (N = 31)) was 19.5 ng/mL. The Cmax [2, 7] was 18.6 ng/mL, the Cmax ([2]; human, plasma, oral, 84 mg, eliglustat 84 mg single dose, Day 1, CYP2D6 EMs only (N = 34)) was 10.3 ng/mL and the Cmax [2, 8] was 9.87 ng/mL. The Tmax [2, 7] was 2 h, the Tmax [2, 8] was 1.6 h and the AUC ([2]; human, plasma, oral, eliglustat 84 mg BID + ketoconazole 400 mg QD, Days 9 to 15, CYP2D6 EMs only (N = 31), 0 to 12 h) was 501 ng·h/mL. It also gave an AUC ([2]; human, plasma, oral, eliglustat 84 mg BID + ketoconazole 400 mg QD, Days 9 to 15, all (N = 33), 0 to 12 h) of 474 ng·h/mL, a Cmax ([2]; human, plasma, oral, eliglustat 84 mg BID + ketoconazole 400 mg QD, Days 9 to 15, CYP2D6 EMs only (N = 31)) of 71 ng/mL and a Cmax [2, 9] of 67.2 ng/mL. For the same compound, the Tmax [2, 9] was 2.3 h, the IC50 [3] was 24 nM and the “increase in eliglustat AUC” value ([4]; CYP2D6 EMs) was 24%. The “reduction of eliglustat AUC0-τ compared with eliglustat alone” value [4, 10] was greater than 95%, the “reduction of eliglustat Cmax compared with eliglustat alone” value [4, 10] was greater than 95% and the “Ratio (%) … Cmax” value [4, 11] was 0.05%. For the same compound, the “Ratio (%) … AUC0-t” value [4, 11] was 0.04%, the “effect on mean eliglustat exposure” value ([4]; CYP2D6 PMs, single 30-min infusion of rifampin 600 mg with single oral dose of eliglustat 84 mg) was “no effect” and the “Ratio (%) of geometric least squares mean, AUC0-∞” value ([4]; CYP2D6 PMs, single dose Day 1, test 600 mg rifampin IV + 84 mg eliglustat oral (N = 6) vs reference 84 mg eliglustat oral (N = 5)) was 0.95%. The “Ratio (%) … Cmax” value ([4]; CYP2D6 PMs, single dose Day 1, test 600 mg rifampin IV + 84 mg eliglustat oral (N = 6) vs reference 84 mg eliglustat oral (N = 6)) was 0.97%, the “reduction of eliglustat AUC0-τ (exposure) compared with eliglustat alone” value [4, 12] was greater than 85% and the “reduction of eliglustat Cmax compared with eliglustat alone” value [4, 12] was greater than 85%. The “Ratio (%) … Cmax” value [4, 13] was 0.16%, the “Ratio (%) … AUC0-t” value [4, 13] was 0.15% and the “Ratio (%) of geometric least squares mean, AUC0-∞” value ([4]; CYP2D6 non-PMs, single dose Day 1, test 600 mg rifampin IV + 127 mg eliglustat oral (N = 17) vs reference 127 mg eliglustat oral alone (N = 19)) was 1.19%. For the same compound, the “Ratio (%) … Cmax” value ([4]; CYP2D6 non-PMs, single dose Day 1, test 600 mg rifampin IV + 127 mg eliglustat oral (N = 19) vs reference 127 mg eliglustat oral alone (N = 19)) was 1.19%, the “increase in eliglustat AUC” value ([4]; URMs) was 11% and the Cmax ([4]; human, plasma, iv, CYP2D6 non-PMs (N = 19), eliglustat 127 mg single dose + rifampin 600 mg IV single dose, concomitant period Day 1, mean (SD)) was 17.9 ng/mL. The half-life ([4]; human, plasma, iv, t1/2z, CYP2D6 PMs, eliglustat 84 mg single dose + rifampin 600 mg IV single dose, concomitant period Day 1, mean (SD)) was 6.9 h, the Tmax ([4]; human, plasma, iv, CYP2D6 PMs, eliglustat 84 mg single dose + rifampin 600 mg IV single dose, concomitant period Day 1) was 4 h and the Tmax ([4]; human, plasma, iv, CYP2D6 non-PMs (N = 19), eliglustat 127 mg single dose + rifampin 600 mg IV single dose, concomitant period Day 1) was 3 h. It also gave an AUC [4, 14] of 922 ng·h/mL, a Cmax [4, 14] of 113 ng/mL and a Tmax ([4]; human, plasma, oral, 84 mg, CYP2D6 PMs, eliglustat 84 mg BID, monotherapy period Days 2 to 6) of 3 h. For the same compound, the AUC [4, 15] was 295 ng·h/mL, the AUC [4, 16] was 378 ng·h/mL and the Cmax [4, 15] was 42.8 ng/mL. For the same compound, the Cmax [4, 16] was 54.7 ng/mL, the Tmax ([4]; human, plasma, oral, 127 mg, CYP2D6 non-PMs (N = 19), eliglustat 127 mg BID, monotherapy period Days 2 to 6) was 2 h and the AUC [4, 17] was 38 ng·h/mL. For the same compound, the AUC [4, 18] was 29.3 ng·h/mL, the AUC [4, 19] was 31 ng·h/mL and the Cmax [4, 17] was 5.7 ng/mL. It also gave a Cmax [4, 18] of 4.67 ng/mL, a Cmax [4, 19] of 4.89 ng/mL and a Tmax ([4]; human, plasma, po, CYP2D6 PMs, eliglustat 84 mg BID + rifampin 600 mg oral QD, concomitant period Days 2 to 6) of 2.5 h. The Tmax ([4]; human, plasma, po, CYP2D6 non-PMs (N = 18), eliglustat 127 mg BID + rifampin 600 mg oral QD, concomitant period Days 2 to 6) was 1.5 h, the “changes in eliglustat exposure” value ([4]; in the presence of a single IV infusion of rifampin, called negligible) was less than 19% and the “effect of a single intravenous dose of rifampin on eliglustat” value ([4]; single IV rifampin dose, overall statement) was “no effect”.
